Source: PubChem BioAssay (several laboratories)
Compounds with a hit are over-represented: about 2% of the library has one in this group of screens.
DAGLB inh: blocks human DAGLB lipase activity | HEK293T DAGLB membrane lysate, EnzChek fluorogenic substrate | inhibition, % at 5.17 µM | 340,000 tested, 0.059% active | AID 504411; in the data active means inhibition above about 34%;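 further: 0% = enzyme with vehicle and 100% = wells lacking enzyme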
Exocytosis inh: blocks lytic granule exocytosis | TALL-104 LAMP-1 surface exposure, flow cytometry; cells stimulated with thapsigargin and PMA | inhibition, % at 10 µM | 360,000 tested, 0.66% active;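 active means inhibition above about 55%, limit read from the data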
VLA-4 inh: inhibition in a human VLA-4 binding assay; 330,000 tested, 0.2% active; inhibition, % (about 7 µM as worked out from the volumes in the protocol); VLA-4 expressing cells, ligand binding flow cytometry; in the data active means inhibition above about 50%
ABCB6 inh 2: inhibitors of human ABC transporter ABCB6 | K562-ABCB6 porphyrin accumulation, flow cytometry, 1 h; hits give low values | 360,000 tested, 0.19% active | fluorescence ratio to DMSO, % at 10 µM | AID 602162;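 active means fluorescence ratio to DMSO below 75%, the collection mean minus 3 SD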;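 further: signal is porphyrin accumulated inside mitochondria; 100% equals median channel fluorescence of DMSO control wells; lower ratio means ABCB6 inhibition with less porphyrin fluorescence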
MT1-MMP act inh: blocks activation of human MT1-MMP; HT1080 RFP-PRO-GFP cells, GFP/RFP ratio fluorescence, overnight; percent of plate control window, DMSO zero; 360,000 tested, 0.061% active; GFP/RFP ratio change, % at 20 µM; P50281;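 active means GFP/RFP ratio change of at least 30% with cell ATP level not reduced by more than half and red fluorescence within 50% of control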
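Assay system: HT1080 cells carrying an RFP-PRO-GFP reporter | Dosing: Single dose of 20 µM compound, 1% DMSO final | Incubation: Cells overnight before dosing, compound overnight, 37 °C, 5% CO2 | Evaluation: GFP/RFP fluorescence ratio | Control set: DMSO and RFP-L50D-GFP cell wells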
FGF22 binding: shifts melting point of recombinant human FGF22 | recombinant FGF22 thermal shift, SYPRO orange fluorescence; percent of sucrose octasulfate shift, DMSO zero | AID 651658 | activity (Tm shift, normalised), % at 9.99 µM | 340,000 tested, 1.5% active;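 active means mean Tm shift, scaled 0 neutral to 100 positive control, at about 1.3% or above, every replicate too, limit read from the data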
VLA-4 mod pick: confirmation of allosteric modulators of human VLA-4 integrin | 1,300 tested, 2% active | U937 cells, HUTS-21 LIBS mAb binding, flow cytometry; LDV ligand present at threefold Kd | shares compounds with VLA-4 inh | inhibition, % at 6.7 µM | AID 2813; in the data active means inhibition above about 40%;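 further: 0% = ligand without compound and 100% = no ligand background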
The depositor's hits bear a star.

What do the screens show for `COc1ccc(-c2sc3cc4c(cc3c2-c2ccc(OCCN3CCOCC3)cc2)OCO4)cc1`?
DAGLB inh: -5; Exocytosis inh: -3; VLA-4 inh: 26; ABCB6 inh 2: 95; FGF22 binding: 0; VLA-4 mod pick: 15

What do the screens show for `CC(=O)Nc1ccc(S(=O)(=O)NCC(=O)NC(C)c2ccc(S(N)(=O)=O)cc2)cc1` (stereo not given)?
DAGLB inh: 1; Exocytosis inh: -2; VLA-4 inh: -3; ABCB6 inh 2: 102; MT1-MMP act inh: 0; FGF22 binding: 0; VLA-4 mod pick: 1

What do the screens show for `CC(NC(=O)C(c1ccccc1)c1ccccc1)C(=O)O` (stereo not given)?
DAGLB inh: 0; Exocytosis inh: -4; VLA-4 inh: 13; ABCB6 inh 2: 100; MT1-MMP act inh: 5; FGF22 binding: 0

What do the screens show for `O=S(=O)(c1cccc2cccnc12)N1CCN(c2ccccn2)CC1`?
DAGLB inh: -1; Exocytosis inh: -2; VLA-4 inh: 6; ABCB6 inh 2: 100; MT1-MMP act inh: -5; FGF22 binding: 43*

How did CCO[C@H]1OC(C(=O)Nc2ccccc2)=C[C@@H](C)[C@@H]1CCCO do in these assays?
DAGLB inh: -3; Exocytosis inh: -15; VLA-4 inh: 91*; ABCB6 inh 2: 105; MT1-MMP act inh: 3; FGF22 binding: 0; VLA-4 mod pick: -6

How did COc1ccc2c(c1)[C@]1(C(=O)N2C)C2=C(CCCC2=O)Oc2cc(C)oc(=O)c21 do in these assays?
FGF22 binding: 43*

What do the screens show for `CC1CCCC(C)N1CCCNC(=O)c1ccc2nc(N3CCOCC3)sc2c1` (stereo not given)?
DAGLB inh: 1; Exocytosis inh: 3; VLA-4 inh: 3; ABCB6 inh 2: 99; MT1-MMP act inh: 3; FGF22 binding: 0; VLA-4 mod pick: 2

What do the screens show for `C[C@@H]1CCCCO[C@H](CN(C)C(=O)Nc2ccc(C(F)(F)F)cc2)[C@H](C)CN([C@H](C)CO)C(=O)c2cc(NC(=O)Nc3cccc4ccccc34)ccc2O1`?
FGF22 binding: 0

How did Cc1cc(C)n(-c2nc(C)nc(N)n2)n1 do in these assays?
DAGLB inh: -1; Exocytosis inh: 1; VLA-4 inh: 1; ABCB6 inh 2: 94; MT1-MMP act inh: 2; VLA-4 mod pick: -4

Results for COc1cccc2cc(C(N)=O)oc12 ?
DAGLB inh: 0; Exocytosis inh: 8; VLA-4 inh: 51*; ABCB6 inh 2: 99; MT1-MMP act inh: -1; FGF22 binding: 0; VLA-4 mod pick: -4

Results for COc1ccc(NC(=O)N(C)C[C@@H]2Oc3ncc(-c4cccnc4)cc3C(=O)N([C@H](C)CO)C[C@@H]2C)cc1 ?
FGF22 binding: 0

How did Cc1cc(Cl)nc(-n2nc(C)cc2C)n1 do in these assays?
Exocytosis inh: -5; VLA-4 inh: 17; ABCB6 inh 2: 97; MT1-MMP act inh: 1; VLA-4 mod pick: 2

How did CSc1nc(NCc2ccco2)c2c3c(sc2n1)CN(C)CC3 do in these assays?
VLA-4 inh: -11

How did CCN(CC(=O)NCc1ccc(Cl)cc1)S(=O)(=O)c1ccc(F)cc1 do in these assays?
DAGLB inh: -4; Exocytosis inh: 11; VLA-4 inh: -4; ABCB6 inh 2: 98; MT1-MMP act inh: 4; FGF22 binding: 0; VLA-4 mod pick: 12

What do the screens show for `COc1cccc(NC(=S)N(CCCN2CCCC2)Cc2cccn2Cc2ccc(Cl)cc2)c1`?
DAGLB inh: -1; Exocytosis inh: 12; VLA-4 inh: 4; ABCB6 inh 2: 97; MT1-MMP act inh: -4; FGF22 binding: 0

What do the screens show for `CCOc1ccc(Oc2c(/C=N/NC(=O)COc3ccccc3OC)c(C)nn2-c2ccccc2)cc1`?
DAGLB inh: -6; Exocytosis inh: 0; VLA-4 inh: 46; ABCB6 inh 2: 94; MT1-MMP act inh: -20; VLA-4 mod pick: 3

How did COc1cc(OC)c(C(=O)OC(C)C(=O)Nc2cccc(C(F)(F)F)c2)cc1OC (stereo not given) do in these assays?
DAGLB inh: -2; Exocytosis inh: 1; VLA-4 inh: -15; ABCB6 inh 2: 97; MT1-MMP act inh: -1; VLA-4 mod pick: 10

How did COc1ccc(C(=O)c2cc([N+](=O)[O-])ccc2N2CCOCC2)cc1 do in these assays?
DAGLB inh: -2; Exocytosis inh: 35; VLA-4 inh: 31; ABCB6 inh 2: 96; MT1-MMP act inh: 10; FGF22 binding: 0; VLA-4 mod pick: 47*

Results for Cc1sc2cc3c(c(C(=O)c4ccccc4)[n+]2c1C)-c1cccc2cccc-3c12 ?
VLA-4 inh: -5; FGF22 binding: 0

Results for CN(C)CCCNC(=O)C[C@H]1CC[C@H]2[C@@H](COc3ccc(NC(=O)c4ccc5c(c4)OCO5)cc3C(=O)N2C)O1 ?
FGF22 binding: 0

What do the screens show for `CCC(C)NC(=O)[C@@H]1CCCN1C(=O)C1CCN(S(=O)(=O)c2ccc(C)cc2)CC1` (stereo not given in full)?
DAGLB inh: 1; Exocytosis inh: -4; VLA-4 inh: 53*; ABCB6 inh 2: 105; MT1-MMP act inh: 0; FGF22 binding: 0; VLA-4 mod pick: -2

How did O=c1c2ccccc2n(Cc2ccccc2F)c(=O)n1Cc1ccccc1F do in these assays?
DAGLB inh: 10; Exocytosis inh: -2; VLA-4 inh: -3; ABCB6 inh 2: 99; MT1-MMP act inh: -6

What do the screens show for `CCN(CC)S(=O)(=O)c1ccc(NC(=O)Cn2c(=O)oc3ccccc32)cc1`?
DAGLB inh: 0; Exocytosis inh: -1; VLA-4 inh: 7; ABCB6 inh 2: 91; MT1-MMP act inh: 1; VLA-4 mod pick: 4

What do the screens show for `Cc1nn(C)c(C)c1CNC(=O)Nc1ccc(Cl)cc1`?
DAGLB inh: -1; Exocytosis inh: 1; VLA-4 inh: -15; ABCB6 inh 2: 96; MT1-MMP act inh: -1; FGF22 binding: 0

Results for C[C@@H]1CCCCO[C@H](CN(C)Cc2ccc(Cl)c(Cl)c2)[C@@H](C)CN([C@H](C)CO)C(=O)c2cc(NS(C)(=O)=O)ccc2O1 ?
FGF22 binding: 0

Results for CNC(=O)CSc1nc2c([nH]c3ccccc32)c(=O)n1CCOC ?
DAGLB inh: -1; Exocytosis inh: 3; VLA-4 inh: 58*; ABCB6 inh 2: 99; MT1-MMP act inh: 7; FGF22 binding: 44*; VLA-4 mod pick: 2
